We go through 13 molecules from ChEMBL document CHEMBL4364274, “Synthesis and biological activity of glycyrrhetinic acid derivatives as antitumor agents” (Eur J Med Chem, 2019).

One assay concerns A549. Briefly: Antiproliferative activity against human A549 cells incubated for 72 hrs by MTT assay. In kind it is functional, cell-based. Particulars: A549, 72 h. In a few lines: (§1)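 Cells in exponential growth were plated at 3×10^3 cells/well and grown 24 h at 37 °C in 5% CO2. They were then exposed to a range of drug concentrations for 72 h. MTT (5 mg/mL solution) was added for 4 h, the medium was discarded, and formazan was dissolved in DMSO before reading A490. Drug-free wells served as blanks. % inhibition was calculated as 1 − (sample−blank)/(control−blank), and IC50 was taken as the concentration giving 50% inhibition.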
A general note: Tetrazolium assays rely on reduction of a dye to a coloured formazan, in cell work by metabolically active cells.

In another assay the test system is HeLa. Briefly: Antiproliferative activity against human HeLa cells incubated for 72 hrs by MTT assay. Format: functional, cell-based. In a few lines: as §1
The next assay deals with HepG2. Description: Antiproliferative activity against human HepG2 cells incubated for 72 hrs by MTT assay. The settings on record: HepG2, 72 h. In kind it is functional, cell-based. In a few lines:
as §1

A further assay relates to MCF7. Briefly: Antiproliferative activity against human MCF7 cells incubated for 72 hrs by MTT assay. Particulars: MCF7, 72 h. In kind it is functional, cell-based. The essentials:
as §1

The subject of the next assay is MDCK. Briefly: Cytotoxicity against MDCK cells incubated for 72 hrs by MTT assay. Format: cell-based. The settings on record: Canis lupus familiaris. In a few lines: as §1

For orientation: IC50 means the concentration at which inhibition is half-maximal. Read a high IC50 as a need for much substance. As for `CC1(C)[C@@H](OC(=O)[C@@H]2CCCN2)CC[C@]2(C)[C@H]3C(=O)C=C4[C@@H]5C[C@@](C)(C(=O)OCc6ccccc6)CC[C@]5(C)CC[C@@]4(C)[C@]3(C)CC[C@@H]12`, the IC50 in the assay on A549 was found to be 4.73 µM; with HeLa, 9.05 µM; in the assay with HepG2 it was 6.39 µM; in the assay on MCF7, 5.22 µM; in the assay on MDCK, 9.63 µM.
As to `CC1(C)[C@@H](NC(=O)[C@@H](N)Cc2ccccc2)CC[C@]2(C)[C@H]3C(=O)C=C4[C@@H]5C[C@@](C)(C(=O)OCc6ccccc6)CC[C@]5(C)CC[C@@]4(C)[C@]3(C)CC[C@@H]12`, the IC50 in the assay on A549 was found to be 3.01 µM; in the assay on HeLa, 2.24 µM; with HepG2, 5.05 µM; in the assay on MCF7, 3.28 µM; in the assay on MDCK, 5.02 µM.
Turning to `CC[C@H](C)[C@H](NC(=O)OC(C)(C)C)C(=O)O[C@H]1CC[C@]2(C)[C@H]3C(=O)C=C4[C@@H]5C[C@@](C)(C(=O)OCc6ccccc6)CC[C@]5(C)CC[C@@]4(C)[C@]3(C)CC[C@H]2C1(C)C`, the IC50 in the assay on A549, with HeLa, with HepG2, with MCF7 and in the assay on MDCK was greater than 40 µM in each case.
As to `C[C@H](N)C(=O)O[C@H]1CC[C@]2(C)[C@H]3C(=O)C=C4[C@@H]5C[C@@](C)(C(=O)OCc6ccccc6)CC[C@]5(C)CC[C@@]4(C)[C@]3(C)CC[C@H]2C1(C)C`, the IC50 in the assay on A549 amounted to 3.17 µM; in the assay on HeLa, 5 µM; with HepG2 it was 3.07 µM; in the assay on MCF7, 4.39 µM; with MDCK, 3.4 µM.
Take `CSCC[C@H](NC(=O)OC(C)(C)C)C(=O)O[C@H]1CC[C@]2(C)[C@H]3C(=O)C=C4[C@@H]5C[C@@](C)(C(=O)OCc6ccccc6)CC[C@]5(C)CC[C@@]4(C)[C@]3(C)CC[C@H]2C1(C)C`: the IC50 in the assay on A549, in the assay on HeLa, in the assay with HepG2, in the assay on MCF7 and in the assay with MDCK was greater than 40 µM each time.
`CC[C@H](C)[C@H](NC(=O)OC(C)(C)C)C(=O)N[C@H]1CC[C@]2(C)[C@H]3C(=O)C=C4[C@@H]5C[C@@](C)(C(=O)OCc6ccccc6)CC[C@]5(C)CC[C@@]4(C)[C@]3(C)CC[C@H]2C1(C)C`: the IC50 in the assay on A549, in the assay with HeLa, in the assay on HepG2, with MCF7 and in the assay on MDCK was greater than 40 µM in each case.
Take `CC(C)(C)OC(=O)NCC(=O)O[C@H]1CC[C@]2(C)[C@H]3C(=O)C=C4[C@@H]5C[C@@](C)(C(=O)OCc6ccccc6)CC[C@]5(C)CC[C@@]4(C)[C@]3(C)CC[C@H]2C1(C)C`: the IC50 in the assay with A549, with HeLa, in the assay with HepG2, in the assay with MCF7 and in the assay with MDCK was greater than 40 µM each time.
As to `CC(C)C[C@H](NC(=O)OC(C)(C)C)C(=O)O[C@H]1CC[C@]2(C)[C@H]3C(=O)C=C4[C@@H]5C[C@@](C)(C(=O)OCc6ccccc6)CC[C@]5(C)CC[C@@]4(C)[C@]3(C)CC[C@H]2C1(C)C`, the IC50 in the assay with A549, with HeLa, in the assay on HepG2, with MCF7 and with MDCK was greater than 40 µM each time.
Turning to `C[C@H](NC(=O)OC(C)(C)C)C(=O)O[C@H]1CC[C@]2(C)[C@H]3C(=O)C=C4[C@@H]5C[C@@](C)(C(=O)OCc6ccccc6)CC[C@]5(C)CC[C@@]4(C)[C@]3(C)CC[C@H]2C1(C)C`, the IC50 in the assay with A549, in the assay with HeLa, in the assay on HepG2, in the assay with MCF7 and in the assay on MDCK was greater than 40 µM throughout.
Take `CN(CC(=O)O[C@H]1CC[C@]2(C)[C@H]3C(=O)C=C4[C@@H]5C[C@@](C)(C(=O)OCc6ccccc6)CC[C@]5(C)CC[C@@]4(C)[C@]3(C)CC[C@H]2C1(C)C)C(=O)OC(C)(C)C`: the IC50 with A549, in the assay on HeLa, in the assay with HepG2, with MCF7 and with MDCK was greater than 40 µM in each case.
Take `CSCC[C@H](N)C(=O)N[C@H]1CC[C@]2(C)[C@H]3C(=O)C=C4[C@@H]5C[C@@](C)(C(=O)OCc6ccccc6)CC[C@]5(C)CC[C@@]4(C)[C@]3(C)CC[C@H]2C1(C)C`: the IC50 turned out to be 6.97 µM with A549; 3.1 µM with HeLa; 4.09 µM in the assay with HepG2; 7 µM in the assay with MCF7; 6.25 µM in the assay on MDCK.
The matching figures for `CC(C)(C)OC(=O)N1CCC[C@H]1C(=O)O[C@H]1CC[C@]2(C)[C@H]3C(=O)C=C4[C@@H]5C[C@@](C)(C(=O)OCc6ccccc6)CC[C@]5(C)CC[C@@]4(C)[C@]3(C)CC[C@H]2C1(C)C`: greater than 40 µM, greater than 40 µM, greater than 40 µM, greater than 40 µM and greater than 40 µM.
Regarding `CC(C)C[C@H](N)C(=O)O[C@H]1CC[C@]2(C)[C@H]3C(=O)C=C4[C@@H]5C[C@@](C)(C(=O)OCc6ccccc6)CC[C@]5(C)CC[C@@]4(C)[C@]3(C)CC[C@H]2C1(C)C`, the IC50 worked out at 22.9 µM in the assay on A549; 43.1 µM in the assay on HeLa; 14.9 µM in the assay with HepG2; 11.9 µM with MCF7; 19.3 µM with MDCK.
